# Assay results reported in ChEMBL document CHEMBL1155177, “Activity against human immunodeficiency virus type 1, intracellular metabolism, and effects on human DNA polymerases of 4'-ethynyl-2-fluoro-2'-deoxyadenosine” (Antimicrob Agents Chemother, 2007).
# Legend:
# [1] = system: Human immunodeficiency virus 1; experiment: Ratio of EC50 for R5-HIV1MDR/MM in human PHA-PBMC to EC50 for R5-HIV1Ba-L in human PHA-PBMC; assay type: functional
# CCRF-CEM [2] = experiment: Drug uptake in human CD4+CEM cells assessed as 3'-azido-2',3'-dideoxythymidine triphosphate half life at 200 nM; assay type: ADME, cell-based; conditions: 0.2 µM
# How it was run: (§1)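 CEM cells (10^6 cells/ml) were loaded 6 h with 200 nM [3H]-labelled nucleoside, washed thoroughly, then cultured drug-free for 0, 2, 4, 8, 12 or 24 h. Cells were extracted in 60% methanol, and mono-, di- and triphosphates were quantified by SAX HPLC with fraction scintillation counting. Values are means of 2–3 independent experiments.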
# [3] = system: Human immunodeficiency virus 1; experiment: Antiviral activity against R5-HIV1MDR/G assessed as inhibition of p24 Gag protein in human PHA-PBMC by ELISA relative to X4-HIV1NL4-3; assay type: functional
# [4] = Cytotoxicity against human PHA-PBMC cells by MTT assay; assay type: cell-based
# [5] = system: Human immunodeficiency virus 1; experiment: Ratio of EC50 for X4-HIV1MDR/C in human PHA-PBMC to EC50 for X4-HIV1NL4-3 in human MT4 cells; assay type: functional, NL4-3
# [6] = system: Human immunodeficiency virus 1; experiment: Antiviral activity against R5-HIV1MDR/C assessed as inhibition of p24 Gag protein production in human PHA-PBMC by ELISA; assay type: functional, organism-based
# How it was run: (§2)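 PHA-stimulated PBMC (10^6 cells/ml; 10^5 cells/well) were infected with 50 TCID50 of HIV-1Ba-L or a primary multidrug-resistant isolate and cultured with drug in 10-fold serial dilutions. On day 7, supernatant p24 Gag was measured by automated chemiluminescent enzyme immunoassay. EC50 is the concentration that halves p24 relative to drug-free cultures. Triplicate assays.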
# CCRF-CEM [7] = experiment: Metabolic stability of the compound in human CEM cells assessed as 3'-azido-2',3'-dideoxythymidine diphosphate intracellular levels at 200 nM after 24 hrs; assay type: ADME, cell-based; conditions: 0.2 µM; how it was run: as §1
# CCRF-CEM [8] = experiment: Drug uptake in human CD4+CEM cells assessed as 3'-azido-2',3'-dideoxythymidine monophosphate half life at 200 nM; assay type: ADME, cell-based; conditions: 0.2 µM; how it was run: as §1
# MT4 = experiment: Cytotoxicity against human MT4 cells by MTT assay; assay type: functional
# CCRF-CEM [9] = experiment: Metabolic stability of the compound in human CEM cells assessed as 3'-azido-2',3'-dideoxythymidine triphosphate intracellular levels at 200 nM after 24 hrs; assay type: ADME, cell-based; conditions: 0.2 µM; how it was run: as §1
# [10] = system: Human immunodeficiency virus 1; experiment: Antiviral activity against R5-HIV1MDR/MM assessed as inhibition of p24 Gag protein production in human PHA-PBMC by ELISA; assay type: functional, organism-based; how it was run: as §2
# CCRF-CEM [11] = experiment: Metabolic stability of the compound in human CEM cells assessed as 3'-azido-2',3'-dideoxythymidine monophosphate intracellular levels at 200 nM after 24 hrs; assay type: ADME, cell-based; conditions: 0.2 µM; how it was run: as §1
# CCRF-CEM [12] = experiment: Metabolic stability of the compound in human CD4+ CEM cells assessed as 3'-azido-2',3'-dideoxythymidine monophosphate intracellular levels at 200 nM after 8 hrs; assay type: ADME, cell-based; conditions: 0.2 µM; how it was run: as §1
# CCRF-CEM [13] = experiment: Drug level in human CD4+CEM cells assessed as increase in 3'-azido-2',3'-dideoxythymidine triphosphate level at 0.1 uM after 6 hrs; assay type: ADME, cell-based
# How it was run: (§3)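 CEM cells (10^6 cells/ml) were incubated 6 h with 0.1, 1 or 10 µM [3H]-labelled nucleoside, then washed. Intracellular nucleosides/nucleotides were extracted in 60% methanol and separated by SAX ion-exchange HPLC on an ammonium phosphate gradient. One-minute fractions up to 40 min were scintillation-counted, and each peak plus flanking fractions were summed. Two independent experiments were run.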
# [14] = system: Human immunodeficiency virus 1; experiment: Antiviral activity against HIV1 NL4-3 replication in human MT4 cells at 0.01 uM pretreated 24 hrs before infection assessed as protection at 1 uM by MTT assay; assay type: functional
# CCRF-CEM [15] = experiment: Drug level in human CD4+CEM cells per 10^9 cells at 0.1 uM; assay type: ADME, cell-based; how it was run: as §3
# [16] = system: Human immunodeficiency virus 1; experiment: Antiviral activity against R5-HIV1MDR/G assessed as inhibition of p24 Gag protein production in human PHA-PBMC by ELISA; assay type: functional, organism-based; how it was run: as §2
# [17] = system: Human immunodeficiency virus 1; experiment: Antiviral activity against HIV1 NL4-3 replication in human MT4 cells at 0.01 uM pretreated 48 hrs before infection assessed as protection at 1 uM by MTT assay; assay type: functional
# [18] = system: Human immunodeficiency virus 1; experiment: Antiviral activity against X4-HIV1 NL4-3 assessed as […] in human MT4 cells by MTT assay; assay type: functional, organism-based; conditions: Human immunodeficiency virus 1, NL4-3, MT4
# CCRF-CEM [19] = experiment: Drug uptake in human CD4+CEM cells assessed as 3'-azido-2',3'-dideoxythymidine diphosphate half life at 200 nM; assay type: ADME, cell-based; conditions: 0.2 µM; how it was run: as §1
# CCRF-CEM [20] = experiment: Metabolic stability of the compound in human CD4+ CEM cells assessed as 3'-azido-2',3'-dideoxythymidine triphosphate intracellular levels at 200 nM after 8 hrs; assay type: ADME, cell-based; conditions: 0.2 µM; how it was run: as §1
# CCRF-CEM [21] = experiment: Metabolic stability of the compound in human CD4+ CEM cells assessed as 3'-azido-2',3'-dideoxythymidine diphosphate intracellular levels at 200 nM after 8 hrs; assay type: ADME, cell-based; conditions: 0.2 µM; how it was run: as §1
# [22] = Inhibition of human DNA polymerase alpha using calf thymus DNA as a template
# How it was run: (§4)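 Each 30-min, 37 °C reaction contained 50 mM Tris pH 8.0, 8 mM MgCl2, 60 mM KCl, 10 mM DTT, BSA, 0.3 µM [α-32P]dATP, inhibitor, and either 250 nM D21/D36 or 0.1 mg/ml activated calf thymus DNA. Enzyme was 1 unit polymerase α, 100 nM β or 2.5 nM γ. Reactions were stopped with EDTA and spotted onto DE81 filters. Incorporated dAMP was quantified by phosphorimaging to give the IC50.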
# [23] = Inhibition of human DNA polymerase gamma using calf thymus DNA as a template; how it was run: as §4
# [24] = Inhibition of human DNA polymerase beta using D21/D36 DNA as a template; how it was run: as §4
# [25] = Inhibition of human DNA polymerase gamma using D21/D36 DNA as a template; how it was run: as §4
# [26] = Inhibition of human DNA polymerase beta using calf thymus DNA as a template; how it was run: as §4
# CCRF-CEM [27] = experiment: Metabolic stability of the compound in human CD4+ CEM cells assessed as 4'-ethynyl-2-fluoro-2'-deoxyadenosine triphosphate intracellular levels at 200 nM after 8 hrs; assay type: ADME, cell-based; conditions: 0.2 µM; how it was run: as §1
# CCRF-CEM [28] = experiment: Drug uptake in human CD4+CEM cells assessed as 4'-ethynyl-2-fluoro-2'-deoxyadenosine monophosphate half life at 200 nM; assay type: ADME, cell-based; conditions: 0.2 µM; how it was run: as §1
# [29] = system: Human immunodeficiency virus 1; experiment: Antiviral activity against HIV1 NL4-3 replication in human MT4 cells at 0.01 uM pretreated 48 hrs before infection assessed as protection at 0.01 uM by MTT assay; assay type: functional
# CCRF-CEM [30] = experiment: Metabolic stability of the compound in human CD4+ CEM cells assessed as 4'-ethynyl-2-fluoro-2'-deoxyadenosine diphosphate intracellular levels at 200 nM after 8 hrs; assay type: ADME, cell-based; conditions: 0.2 µM; how it was run: as §1
# CCRF-CEM [31] = experiment: Drug uptake in human CD4+CEM cells assessed as 4'-ethynyl-2-fluoro-2'-deoxyadenosine triphosphate half life at 200 nM; assay type: ADME, cell-based; conditions: 0.2 µM; how it was run: as §1
# [32] = system: Human immunodeficiency virus 1; experiment: Antiviral activity against HIV1 NL4-3 replication in human MT4 cells at 0.01 uM pretreated 24 hrs before infection assessed as protection at 0.01 uM by MTT assay; assay type: functional
# CCRF-CEM [33] = experiment: Metabolic stability of the compound in human CD4+ CEM cells assessed as 4'-ethynyl-2-fluoro-2'-deoxyadenosine monophosphate intracellular levels at 200 nM after 8 hrs; assay type: ADME, cell-based; conditions: 0.2 µM; how it was run: as §1
# CCRF-CEM [34] = experiment: Drug level in human CD4+CEM cells assessed as increase in 4'-ethynyl-2-fluoro-2'-deoxyadenosine triphosphate level at 0.1 uM after 6 hrs; assay type: ADME, cell-based; how it was run: as §3
# CCRF-CEM [35] = experiment: Drug uptake in human CD4+CEM cells assessed as 4'-ethynyl-2-fluoro-2'-deoxyadenosine diphosphate half life at 200 nM; assay type: ADME, cell-based; conditions: 0.2 µM; how it was run: as §1
# [36] = system: Human immunodeficiency virus 1; experiment: Antiviral activity against R5-HIV1Ba-L assessed as inhibition of p24 Gag protein production in human PHA-PBMC by ELISA; assay type: functional, organism-based; conditions: Human immunodeficiency virus 1, Ba-L; how it was run: as §2
compound,measurement,setting,value
Cc1cn([C@H]2C[C@H](N=[N+]=[N-])[C@@H](CO)O2)c(=O)[nH]c1=O [ZIDOVUDINE],fold change (FC),[1],22
same,t1/2,CCRF-CEM [2],2.8 h
same,fold change (FC),[3],12
same,CC50,[4],> 10000 nM
same,fold change (FC),[5],12
same,EC50,[6],390 nM
same,Activity,CCRF-CEM [7],11%
same,t1/2,CCRF-CEM [8],1.4 h
same,CC50,MT4,> 100000 nM
same,Activity,CCRF-CEM [9],9%
same,EC50,[10],340 nM
same,Activity,CCRF-CEM [11],10%
same,Activity,CCRF-CEM [12],16%
same,Activity,CCRF-CEM [13],2.4
same,Activity,[14],55%
same,Drug uptake,CCRF-CEM [15],4349 pmol
same,EC50,[16],380 nM
same,Activity,[17],9.2%
same,EC50,[18],33 nM
same,t1/2,CCRF-CEM [19],1.6 h
same,Activity,CCRF-CEM [20],26%
same,Activity,CCRF-CEM [21],26%
C#C[C@]1(COP(=O)(O)OP(=O)(O)OP(=O)(O)O)O[C@@H](n2cnc3c(N)nc(F)nc32)C[C@@H]1O,IC50,[22],> 100000 nM
same,IC50,[23],10000 nM
same,IC50,[24],> 100000 nM
same,IC50,[25],> 100000 nM
same,Ki,[25],24400 nM
same,IC50,[26],> 100000 nM
C#C[C@]1(CO)O[C@@H](n2cnc3c(N)nc(F)nc32)C[C@@H]1O,fold change (FC),[1],8
same,fold change (FC),[3],21
same,Activity,CCRF-CEM [27],72%
same,CC50,[4],12000 nM
same,fold change (FC),[5],4
same,t1/2,CCRF-CEM [28],8.1 h
same,EC50,[6],4 nM
same,Activity,[29],47%
same,Activity,CCRF-CEM [30],45%
same,Activity,CCRF-CEM [7],23%
same,CC50,MT4,11000 nM
same,Activity,CCRF-CEM [9],38%
same,t1/2,CCRF-CEM [31],17.2 h
same,Activity,[32],75%
same,EC50,[10],3 nM
same,Activity,CCRF-CEM [33],50%
same,Activity,CCRF-CEM [11],31%
same,Activity,CCRF-CEM [34],22
same,Drug uptake,CCRF-CEM [15],1730 pmol
same,EC50,[16],21 nM
same,t1/2,CCRF-CEM [35],6.7 h
same,EC50,[18],1 nM
same,EC50,[36],0.4 nM
C[C@H](Cn1cnc2c(N)ncnc21)OCP(=O)(O)O [TENOFOVIR ANHYDROUS],fold change (FC),[1],3
same,fold change (FC),[3],3
same,CC50,[4],53000 nM
same,fold change (FC),[5],2
same,EC50,[6],47 nM
same,EC50,[10],82 nM
same,Activity,[14],90%
same,EC50,[16],87 nM
same,Activity,[17],64%
same,EC50,[36],32 nM
CC(C)CN(C[C@@H](O)[C@H](Cc1ccccc1)NC(=O)O[C@H]1CCOC1)S(=O)(=O)c1ccc(N)cc1,fold change (FC),[1],17
same,fold change (FC),[3],10
same,CC50,[4],> 100000 nM
same,fold change (FC),[5],12
same,EC50,[6],280 nM
same,CC50,MT4,> 100000 nM
same,EC50,[18],24 nM
Nc1ncnc2c1ncn2[C@H]1CC[C@@H](COP(=O)(O)OP(=O)(O)OP(=O)(O)O)O1 [DDA-TRIPHOSPHATE],IC50,[22],> 100000 nM
same,IC50,[23],200 nM
same,IC50,[24],3000 nM
same,IC50,[25],2000 nM
same,Ki,[25],4600 nM
same,IC50,[26],200 nM
CC(C)(C)NC(=O)[C@@H]1C[C@@H]2CCCC[C@@H]2CN1C[C@@H](O)[C@H](Cc1ccccc1)NC(=O)[C@H](CC(N)=O)NC(=O)c1ccc2ccccc2n1,fold change (FC),[1],28
same,fold change (FC),[3],3
same,CC50,[4],78000 nM
same,fold change (FC),[5],4
same,EC50,[6],37 nM
same,CC50,MT4,26000 nM
same,EC50,[10],220 nM
same,EC50,[16],26 nM
